ChEMBL document CHEMBL1772950, “Solid phase synthesis and biological activity of tuftsin conjugates” (J Med Chem, 2011)
Calls of active or inactive are those of the source. No cut-off for these calls is given here. Residues, ends and D or L forms follow the SMILES beside them. *: point of attachment. Acridin9yl(1-NO2,4-Me) = Cc1ccc([N+](=O)[O-])c2c(*)c3ccccc3nc12; X1 = O=C(c1ccc([N+](=O)[O-])c2c(=O)c3ccccc3[nH]c12)*; Acridone(4-CO) = O=C(c1cccc2c(=O)c3ccccc3[nH]c12)*; X2 = O=[N+]([O-])c1cccc2nc3ccccc3c(*)c12; Ahx = NCCCCCC(=O)O; GABA = NCCCC(=O)O; βAla = NCCC(=O)O

Experiments:
[1] = molecular target: T1, DNA topoisomerase 1 (Homo sapiens) (UniProt P11387); assay: Inhibition of human topoisomerase I mediated DNA relaxation at 1 to 100 uM
T1 sequence (whole entry): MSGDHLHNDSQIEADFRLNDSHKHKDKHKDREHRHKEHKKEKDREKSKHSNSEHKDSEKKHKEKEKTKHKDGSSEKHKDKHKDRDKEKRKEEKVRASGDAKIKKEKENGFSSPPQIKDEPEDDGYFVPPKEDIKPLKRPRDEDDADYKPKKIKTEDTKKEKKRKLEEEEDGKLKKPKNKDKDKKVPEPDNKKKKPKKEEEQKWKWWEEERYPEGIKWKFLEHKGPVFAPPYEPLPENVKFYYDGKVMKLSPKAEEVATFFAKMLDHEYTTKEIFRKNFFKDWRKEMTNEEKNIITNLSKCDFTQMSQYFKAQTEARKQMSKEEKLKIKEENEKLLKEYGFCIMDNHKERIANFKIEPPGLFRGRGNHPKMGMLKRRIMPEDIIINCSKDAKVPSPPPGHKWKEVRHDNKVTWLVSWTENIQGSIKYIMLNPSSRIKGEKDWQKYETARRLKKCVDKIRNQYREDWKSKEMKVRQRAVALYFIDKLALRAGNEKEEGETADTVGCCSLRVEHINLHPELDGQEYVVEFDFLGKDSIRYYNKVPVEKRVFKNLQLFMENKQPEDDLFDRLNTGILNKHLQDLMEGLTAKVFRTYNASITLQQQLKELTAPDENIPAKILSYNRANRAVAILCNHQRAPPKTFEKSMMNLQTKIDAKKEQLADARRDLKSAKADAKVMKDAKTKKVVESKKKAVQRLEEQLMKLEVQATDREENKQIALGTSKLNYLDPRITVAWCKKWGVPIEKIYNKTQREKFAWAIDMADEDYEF
Outline: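 Relaxation of 200 ng supercoiled pBR322 DNA by purified human topoisomerase I, in 10 mM Tris-HCl pH 7.5, 7.5 mM MgCl2, 60 mM KCl. Run 30 min at 37 °C, stopped with SDS/EDTA loading buffer. Products resolved on 1.2% agarose in TBE at 0.5 V/cm for 18 h, stained with ethidium bromide, imaged under UV.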

HL-60 [2] = assay: Anticancer activity against human HL60 cells assessed as cell viability by MTT assay; type: functional, cell-based
Outline: (§1)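 Cells kept in RPMI 1640 with 10% FBS, 2 mM L-glutamine, penicillin/streptomycin, 37 °C, 5% CO2. Exponentially growing cells exposed continuously to a range of concentrations (10 mM DMSO stocks) for three to four generation times. MTT added for 4 h at 37 °C; formazan read on plate reader. IC50 taken from survival–dose curves versus untreated controls. At least two independent experiments, each in duplicate.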

A549 [3] = assay: Anticancer activity against human A549 cells assessed as cell viability by MTT assay; type: functional, cell-based; outline: as §1
A549 [4] = assay: Cell cycle arrest in human A549 cells assessed as accumulation at S phase after 24 hrs by flow cytometry; type: functional, cell-based
A549 [5] = assay: Cell cycle arrest in human A549 cells assessed as accumulation at G2 phase after 72 hrs by flow cytometry; type: functional, cell-based
HL-60 [6] = assay: Cell cycle arrest in human HL60 cells assessed as accumulation at early S phase after 72 hrs by flow cytometry; type: functional, cell-based
HL-60 [7] = assay: Cell cycle arrest in human HL60 cells assessed as accumulation at G2 phase after 72 hrs by flow cytometry; type: functional, cell-based
HL-60 [8] = assay: Cell cycle arrest in human HL60 cells assessed as accumulation at G2 phase after 24 hrs by flow cytometry; type: functional, cell-based
A549 [9] = assay: Cell cycle arrest in human A549 cells assessed as accumulation at M phase after 24 hrs by flow cytometry; type: functional, cell-based
A549 [10] = assay: Cell cycle arrest in human A549 cells assessed as accumulation at M phase after 72 hrs by flow cytometry; type: functional, cell-based
HL-60 [11] = assay: Cell cycle arrest in human HL60 cells assessed as accumulation at M phase after 72 hrs by flow cytometry; type: functional, cell-based
[12] = molecular target: DNA topoisomerase II alpha (Homo sapiens) (UniProt P11388); assay: Inhibition of human topoisomerase II mediated DNA relaxation at 1 to 100 uM
DNA topoisomerase II alpha (Homo sapiens), sequence (P11388 whole entry, looked up): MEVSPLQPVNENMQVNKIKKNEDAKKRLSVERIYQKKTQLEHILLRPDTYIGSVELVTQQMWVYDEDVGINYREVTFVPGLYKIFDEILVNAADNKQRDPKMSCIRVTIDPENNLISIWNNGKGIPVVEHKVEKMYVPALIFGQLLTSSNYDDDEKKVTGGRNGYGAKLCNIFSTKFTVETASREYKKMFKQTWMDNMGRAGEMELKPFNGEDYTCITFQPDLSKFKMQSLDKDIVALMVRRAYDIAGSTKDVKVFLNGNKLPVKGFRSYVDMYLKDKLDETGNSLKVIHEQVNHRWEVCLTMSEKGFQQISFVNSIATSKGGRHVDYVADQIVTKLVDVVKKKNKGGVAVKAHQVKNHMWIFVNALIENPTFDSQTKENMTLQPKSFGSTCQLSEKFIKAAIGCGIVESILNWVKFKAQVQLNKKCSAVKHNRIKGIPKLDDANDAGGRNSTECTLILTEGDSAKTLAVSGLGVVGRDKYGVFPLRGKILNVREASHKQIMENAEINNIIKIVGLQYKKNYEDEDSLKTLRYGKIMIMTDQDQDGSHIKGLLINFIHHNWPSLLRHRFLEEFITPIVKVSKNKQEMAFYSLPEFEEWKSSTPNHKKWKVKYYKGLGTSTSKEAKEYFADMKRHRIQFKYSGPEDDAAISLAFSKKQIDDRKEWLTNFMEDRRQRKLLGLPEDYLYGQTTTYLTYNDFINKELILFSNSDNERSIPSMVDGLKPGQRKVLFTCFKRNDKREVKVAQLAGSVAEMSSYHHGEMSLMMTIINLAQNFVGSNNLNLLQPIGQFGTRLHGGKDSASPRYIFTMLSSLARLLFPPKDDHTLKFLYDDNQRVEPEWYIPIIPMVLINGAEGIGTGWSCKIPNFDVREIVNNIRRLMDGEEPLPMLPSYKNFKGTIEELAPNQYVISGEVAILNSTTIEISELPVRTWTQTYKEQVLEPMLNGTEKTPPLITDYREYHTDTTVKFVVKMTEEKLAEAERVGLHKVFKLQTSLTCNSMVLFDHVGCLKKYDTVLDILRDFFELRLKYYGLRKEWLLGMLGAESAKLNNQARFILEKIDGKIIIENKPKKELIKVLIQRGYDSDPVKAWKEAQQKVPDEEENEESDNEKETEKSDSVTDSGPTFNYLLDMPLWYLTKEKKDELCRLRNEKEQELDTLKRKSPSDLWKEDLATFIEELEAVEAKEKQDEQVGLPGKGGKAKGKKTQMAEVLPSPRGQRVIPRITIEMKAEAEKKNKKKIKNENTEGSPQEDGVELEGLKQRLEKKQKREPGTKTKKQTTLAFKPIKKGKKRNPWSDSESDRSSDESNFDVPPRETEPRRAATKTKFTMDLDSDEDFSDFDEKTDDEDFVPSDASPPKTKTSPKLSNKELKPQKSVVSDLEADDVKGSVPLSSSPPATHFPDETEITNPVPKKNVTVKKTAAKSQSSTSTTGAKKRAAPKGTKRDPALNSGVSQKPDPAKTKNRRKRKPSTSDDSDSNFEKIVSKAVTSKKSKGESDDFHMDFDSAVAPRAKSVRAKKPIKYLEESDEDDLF

A549 [13] = assay: Cell cycle arrest in human A549 cells assessed as accumulation at G2 phase after 24 hrs by flow cytometry; type: functional, cell-based
HL-60 [14] = assay: Induction apoptosis in human HL60 cells assessed as change in nuclear morphology at 25 uM after 24 to 72 hrs by fluorescence microscopy; type: functional, cell-based
HL-60 [15] = assay: Cell cycle arrest in human HL60 cells assessed as accumulation at S phase after 24 hrs by flow cytometry; type: functional, cell-based
A549 [16] = assay: Cell cycle arrest in human A549 cells assessed as accumulation at early S phase after 72 hrs by flow cytometry; type: functional, cell-based
HL-60 [17] = assay: Cell cycle arrest in human HL60 cells assessed as accumulation at M phase after 24 hrs by flow cytometry; type: functional, cell-based

SMILES | IC50 (HL-60 [2]) [µM] | IC50 (A549 [3]) [µM] | also measured
C[C@@H](O)[C@H](Nc1ccc(O)c2c1C(=O)c1ccccc1C2=O)C(=O)N[C@@H](CCCCN)C(=O)N1CCC[C@H]1C(=O)N[C@@H](CCCNC(=N)N)C(=O)O | 32.4 | 14.2 | inhibition [1]: Active
C[C@@H](O)[C@H](NC(=O)[C@H](CCCCN)NC(=O)[C@@H]1CCCN1C(=O)[C@H](CCCNC(=N)N)Nc1ccc(O)c2c1C(=O)c1ccccc1C2=O)C(=O)O | > 100 | > 100 | 
O=C(O)c1ccc([N+](=O)[O-])c2c(=O)c3ccccc3[nH]c12 | > 100 | > 100 | 
Cc1ccc([N+](=O)[O-])c2c(NCCCCCC(=O)O)c3ccccc3nc12 | 17.5 | 18.7 | 
Cc1ccc([N+](=O)[O-])c2c(NCCCC(=O)O)c3ccccc3nc12 | 15.5 | 17.6 | Activity (A549 [4]): Active; Activity (A549 [5]): Active; Activity (HL-60 [6]): Active; Activity (HL-60 [7]): Active; Activity (HL-60 [8]): Active; Activity (A549 [9]): Active; Activity (A549 [10]): Active; Activity (HL-60 [11]): Active; inhibition [12]: inactive; Activity (A549 [13]): Active; Activity (HL-60 [14]): Active; Activity (HL-60 [15]): Active; Activity (A549 [16]): Active; Activity (HL-60 [17]): Active
O=C(O)CCNc1c2ccccc2nc2cccc([N+](=O)[O-])c12 | 18.9 | 6 | 
O=C1CCC(=O)c2c1c(O)c1ccccc1c2O | 15.8 | 15.8 | inhibition [1]: Active
C[C@H](N)C(=O)NCCCC[C@H](NC(=O)[C@@H]1CCCN1C(=O)[C@H](CCCNC(=N)N)Nc1ccc(O)c2c1C(=O)c1ccccc1C2=O)C(=O)N[C@H](C(=O)O)[C@@H](C)O | > 100 | > 100 | 
CC(C)[C@H](N)C(=O)NCCCC[C@H](NC(=O)[C@@H]1CCCN1C(=O)[C@H](CCCNC(=N)N)Nc1ccc(O)c2c1C(=O)c1ccccc1C2=O)C(=O)N[C@H](C(=O)O)[C@@H](C)O |  | 41.5 | 
CC[C@H](C)[C@H](N)C(=O)NCCCC[C@H](NC(=O)[C@@H]1CCCN1C(=O)[C@H](CCCNC(=N)N)NC(=O)c1ccc([N+](=O)[O-])c2c(=O)c3ccccc3[nH]c12)C(=O)N[C@H](C(=O)O)[C@@H](C)O (X1-RPK(Ile)T-OH) | > 100 | 38.9 | 
CC[C@H](C)[C@H](N)C(=O)NCCCC[C@H](NC(=O)[C@@H](NC(=O)c1ccc([N+](=O)[O-])c2c(=O)c3ccccc3[nH]c12)[C@@H](C)O)C(=O)N1CCC[C@H]1C(=O)N[C@@H](CCCNC(=N)N)C(=O)O (X1-TK(Ile)PR-OH) | > 100 | > 100 | 
CC[C@H](C)[C@H](N)C(=O)NCCCC[C@H](NC(=O)[C@@H]1CCCN1C(=O)[C@H](CCCNC(=N)N)NC(=O)CCCCCNc1c2ccccc2nc2c(C)ccc([N+](=O)[O-])c12)C(=O)N[C@H](C(=O)O)[C@@H](C)O ({Acridin9yl(1-NO2,4-Me)-Ahx}-RPK(Ile)T-OH) | 23.2 | 47.3 | 
Cc1ccc([N+](=O)[O-])c2c(NCCCCCC(=O)N[C@@H](CCCNC(=N)N)C(=O)N3CCC[C@H]3C(=O)N[C@@H](CCCCN)C(=O)N[C@H](C(=O)O)[C@@H](C)O)c3ccccc3nc12 ({Acridin9yl(1-NO2,4-Me)-Ahx}-RPKT-OH) | 22.1 | 25.6 | 
CC[C@H](C)[C@H](N)C(=O)NCCCC[C@H](NC(=O)[C@@H](NC(=O)CCCCCNc1c2ccccc2nc2c(C)ccc([N+](=O)[O-])c12)[C@@H](C)O)C(=O)N1CCC[C@H]1C(=O)N[C@@H](CCCNC(=N)N)C(=O)O ({Acridin9yl(1-NO2,4-Me)-Ahx}-TK(Ile)PR-OH) | 11.3 | 8.7 | 
Cc1ccc([N+](=O)[O-])c2c(NCCCCCC(=O)N[C@H](C(=O)N[C@@H](CCCCN)C(=O)N3CCC[C@H]3C(=O)N[C@@H](CCCNC(=N)N)C(=O)O)[C@@H](C)O)c3ccccc3nc12 ({Acridin9yl(1-NO2,4-Me)-Ahx}-TKPR-OH) | 13.2 | 15 | 
Cc1ccc([N+](=O)[O-])c2c(NCCCC(=O)N[C@H](C(=O)N[C@@H](CCCCNC(=O)CN)C(=O)N3CCC[C@H]3C(=O)N[C@@H](CCCNC(=N)N)C(=O)O)[C@@H](C)O)c3ccccc3nc12 ({Acridin9yl(1-NO2,4-Me)-GABA}-TK(Gly)PR-OH) | 17.2 | 3 | Activity (A549 [4]): Active; Activity (A549 [5]): Active; Activity (HL-60 [6]): Active; Activity (HL-60 [7]): Active; Activity (HL-60 [8]): Active; Activity (A549 [9]): Active; Activity (A549 [10]): Active; Activity (HL-60 [11]): Active; inhibition [12]: inactive; Activity (A549 [13]): Active; Activity (HL-60 [14]): inactive; Activity (HL-60 [15]): Active; Activity (A549 [16]): Active; Activity (HL-60 [17]): Active
Cc1ccc([N+](=O)[O-])c2c(NCCC(=O)N[C@H](C(=O)N[C@@H](CCCCNC(=O)CN)C(=O)N3CCC[C@H]3C(=O)N[C@@H](CCCNC(=N)N)C(=O)O)[C@@H](C)O)c3ccccc3nc12 ({Acridin9yl(1-NO2,4-Me)-βAla}-TK(Gly)PR-OH) | 55.5 | 76.5 | 
C[C@@H](O)[C@H](NC(=O)[C@H](CCCCNC(=O)CN)NC(=O)[C@@H]1CCCN1C(=O)[C@H](CCCNC(=N)N)NC(=O)c1cccc2c(=O)c3ccccc3[nH]c12)C(=O)O ({Acridone(4-CO)}-RPK(Gly)T-OH) | > 100 | > 100 | 
CC[C@H](C)[C@H](N)C(=O)NCCCC[C@H](NC(=O)[C@@H]1CCCN1C(=O)[C@H](CCCNC(=N)N)NC(=O)c1cccc2c(=O)c3ccccc3[nH]c12)C(=O)N[C@H](C(=O)O)[C@@H](C)O ({Acridone(4-CO)}-RPK(Ile)T-OH) | > 100 | > 100 | 
C[C@@H](O)[C@H](NC(=O)c1cccc2c(=O)c3ccccc3[nH]c12)C(=O)N[C@@H](CCCCNC(=O)CN)C(=O)N1CCC[C@H]1C(=O)N[C@@H](CCCNC(=N)N)C(=O)O ({Acridone(4-CO)}-TK(Gly)PR-OH) | > 100 | > 100 | 
C[C@@H](O)[C@H](NC(=O)[C@H](CCCCNC(=O)CN)NC(=O)[C@@H]1CCCN1C(=O)[C@H](CCCNC(=N)N)NC(=O)CCNc1c2ccccc2nc2cccc([N+](=O)[O-])c12)C(=O)O ({X2-βAla}-RPK(Gly)T-OH) | 71.5 | 33.9 | 
